Assay results taken from ChEMBL document CHEMBL3102739, “Synthesis and antiproliferative activity of conformationally restricted 1,2,3-triazole analogues of combretastatins in the sea urchin embryo model and against human cancer cell lines” (Bioorg Med Chem, 2014).
Active and inactive are the calls of the source.

Key:
Jurkat/A4 [1] = assay: Induction of apoptosis in human Jurkat/A4 cells assessed as caspase 9 activation at 300 nM after 24 to 48 hrs by Western blotting analysis; format: functional, cell-based
Summary of the method: (§1)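 Cells in RPMI-1640 with 10% FCS at 37 °C, 5% CO2, were treated for 24 or 48 h, then washed in cold PBS. They were lysed 30 min at 4 °C in 20 mM Tris-HCl pH 7.4, 1% Triton X-100, 150 mM NaCl and protease inhibitors. Equal protein was run on 12% SDS-PAGE and blotted to PVDF, with 5% milk block. Primary MoAb 2 h RT, HRP anti-mouse 60 min, ECL; β-actin loading control.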

Jurkat/A4 [2] = assay: Induction of apoptosis in human Jurkat/A4 cells assessed as reduction of XIAP expression at 300 nM after 24 hrs Western blotting analysis; format: functional, cell-based; summary of the method: as §1
Jurkat [3] = assay: Induction of apoptosis in human Jurkat cells assessed as active caspase 3 expression at 30 nM after 24 hrs by FITC-conjugated flow cytometric analysis (reference value: 3.3%); format: functional
[4] = Cytotoxicity against human MES-SA/Dx5 cells after 72 hrs by MTS assay; format: functional, cell-based; details: MES-SA/Dx5, 72 h
Paracentrotus lividus [5] = assay: Antimitotic activity against sea urchin embryo free-swimming blastula model assessed as embryo spinning compound treated at 8 to 10 hrs post-fertilization measured after 0.25 to 20 hrs; format: functional, Blastula stage
Jurkat [6] = assay: Induction of apoptosis in human Jurkat cells assessed as small cell fragments with unequally segregated chromosomes enclosed by cell membrane at 15 nM after 48 hrs by May-Grunwald-Giemsa staining-based microscopic analysis; format: functional
Summary of the method: (§2)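 Jurkat or Jurkat/A4 suspension cultures in RPMI-1640 with 10% FCS at 37 °C, 5% CO2 were treated for 48 h alongside untreated controls. Cells were cytospun, stained May–Grünwald–Giemsa and examined by light microscopy with a 100× objective for nuclear and mitotic abnormalities.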

Jurkat/A4 [7] = assay: Induction of apoptosis in human Jurkat/A4 cells assessed as Bcl-2 expression at 300 nM after 24 to 48 hrs Western blotting analysis; format: functional, cell-based; summary of the method: as §1
Jurkat [8] = assay: Cell cycle arrest in human Jurkat cells assessed as increase in accumulation at G2/M phase at 30 nM after 24 hrs by propidium iodide staining-based flow cytometric analysis; format: functional
[9] = Induction of apoptosis in human Jurkat/A4 cells assessed as active caspase 3 expression at 300 nM after 24 hrs by FITC-conjugated flow cytometric analysis (reference value: 1.1%); format: functional
[10] = Cell cycle arrest in human Jurkat/A4 cells assessed as increase in accumulation at G2/M phase at 300 nM after 24 hrs by propidium iodide staining-based flow cytometric analysis; format: functional
Jurkat/A4 [11] = assay: Cytotoxicity against human Jurkat/A4 cells assessed as cell death treated for 2 hrs followed by cultivation in drug-free medium for 7 days; format: functional, cell-based
Summary of the method: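 Jurkat/A4 cells in RPMI-1640 with 10% fetal calf serum are exposed for two hours, then cultured seven days in drug-free medium and scored for delayed cell death.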

Jurkat [12] = assay: Cell cycle arrest in human Jurkat cells assessed as decrease in accumulation at G0/G1 phase at 30 nM after 24 hrs by propidium iodide staining-based flow cytometric analysis; format: functional
Jurkat [13] = assay: Induction of apoptosis in human Jurkat cells assessed as Bcl-2 expression at 30 nM after 24 to 48 hrs Western blotting analysis; format: functional, cell-based; summary of the method: as §1
Paracentrotus lividus [14] = assay: Antimitotic activity against sea urchin embryo model assessed as cleavage arrest of fertilized egg compound treated at 8 to 20 mins post-fertilization and 45 to 55 mins prior to first mitotic cycle completion measured 2.5 to 5.5 hrs post-fertilization; format: functional
Summary of the method: (§3)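 Fertilized eggs are exposed 8–20 min after fertilization to 2-fold decreasing concentrations. Stocks are 10 mM in DMSO, then diluted 10-fold in 95% EtOH; final DMSO is at most 0.05% and EtOH at most 1%. Embryos are kept as a monolayer, up to 2000 embryos/mL, in filtered seawater at room temperature. The value is the threshold concentration giving cleavage alteration, embryo death before hatching or full mitotic arrest. Duplicates were run.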

Jurkat/A4 [15] = assay: Induction of apoptosis in human Jurkat/A4 cells assessed as micronuclei formation at 300 nM after 48 hrs by May-Grunwald-Giemsa staining-based microscopic analysis; format: functional, cell-based; summary of the method: as §2
Jurkat [16] = assay: Cell cycle arrest in human Jurkat cells assessed as accumulation at sub-G1 phase at 30 nM after 48 hrs by propidium iodide staining-based flow cytometric analysis (reference value: 12.2%); format: functional
Jurkat/A4 [17] = assay: Induction of apoptosis in human Jurkat/A4 cells assessed as small cell fragments with unequally segregated chromosomes enclosed by cell membrane at 300 nM after 48 hrs by May-Grunwald-Giemsa staining-based microscopic analysis; format: functional; summary of the method: as §2
Jurkat [18] = assay: Induction of apoptosis in human Jurkat cells assessed as active caspase 3 expression at 30 nM after 48 hrs by FITC-conjugated flow cytometric analysis (reference value: 3.3%); format: functional
[19] = Cytotoxicity against multidrug-resistant human HL60/TX1000 cells after 72 hrs by MTS assay; format: functional, cell-based; details: HL60/TX1000, 72 h
Jurkat [20] = assay: Induction of apoptosis in human Jurkat cells assessed as active caspase 3 expression at 30 nM by FITC-conjugated flow cytometric analysis; format: functional, cell-based; details: TDE = time-dependent effect
[21] = Cytotoxicity against human Jurkat/A4 cells assessed as cell death at 1 uM after 48 hrs by trypan blue exclusion assay relative to control; format: functional
Summary of the method: (§4)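 Compound added to exponentially growing Jurkat or Jurkat/A4 cells in RPMI-1640 with 10% FCS at 37 °C. Viable cells counted directly by trypan blue exclusion after 48 h. EC50 taken by linear interpolation of survival data. Mean±SD from three independent experiments.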

[22] = Induction of apoptosis in human Jurkat/A4 cells assessed as active caspase 3 expression at 300 nM after 48 hrs by FITC-conjugated flow cytometric analysis (reference value: 1.1%); format: functional
[23] = Induction of apoptosis in human Jurkat/A4 cells assessed as PARP-1 cleavage at 300 nM after 48 hrs by FITC-conjugated flow cytometric analysis (reference value: 0.9%); format: functional
[24] = Cytotoxicity against human MES-SA cells after 72 hrs by MTS assay; format: functional, cell-based
Jurkat [25] = assay: Cytotoxicity against human Jurkat cells assessed as cell viability after 48 hrs by trypan blue exclusion assay; format: functional, cell-based; summary of the method: as §4
Jurkat [26] = assay: Induction of apoptosis in human Jurkat cells assessed as micronuclei formation at 15 nM after 48 hrs by May-Grunwald-Giemsa staining-based microscopic analysis; format: functional, cell-based; summary of the method: as §2
Jurkat [27] = assay: Induction of apoptosis in human Jurkat cells assessed as PARP-1 cleavage at 30 nM after 48 hrs by FITC-conjugated flow cytometric analysis (reference value: 3.5%); format: functional
Jurkat/A4 [28] = assay: Induction of apoptosis in human Jurkat/A4 cells assessed as condensed and fragmented nuclei at 300 nM after 48 hrs by May-Grunwald-Giemsa staining-based microscopic analysis; format: functional, cell-based; summary of the method: as §2
Jurkat [29] = assay: Induction of apoptosis in human Jurkat cells assessed as caspase 2 activation at 30 nM after 24 to 48 hrs by Western blotting analysis; format: functional, cell-based; summary of the method: as §1
Paracentrotus lividus [30] = assay: Antimitotic activity against sea urchin embryo model assessed as cleavage alteration of fertilized egg compound treated at 8 to 20 mins post-fertilization and 45 to 55 mins prior to first mitotic cycle completion measured 2.5 to 5.5 hrs post-fertilization; format: functional; summary of the method: as §3
[31] = Cell cycle arrest in human Jurkat/A4 cells assessed as decrease in accumulation at G0/G1 phase at 300 nM after 24 hrs by propidium iodide staining-based flow cytometric analysis; format: functional
Jurkat [32] = assay: Induction of apoptosis in human Jurkat cells assessed as condensed and fragmented nuclei at 15 nM after 48 hrs by May-Grunwald-Giemsa staining-based microscopic analysis; format: functional, cell-based; summary of the method: as §2
HL-60 = assay: Cytotoxicity against human HL60 cells after 72 hrs by MTS assay; format: functional, cell-based; details: HL-60, 72 h
Jurkat/A4 [33] = assay: Induction of apoptosis in human Jurkat/A4 cells assessed as caspase 2 activation at 300 nM after 24 to 48 hrs by Western blotting analysis; format: functional, cell-based; summary of the method: as §1
Jurkat [34] = assay: Induction of apoptosis in human Jurkat cells assessed as reduction of XIAP expression at 30 nM after 24 hrs Western blotting analysis; format: functional, cell-based; summary of the method: as §1
Jurkat [35] = assay: Induction of apoptosis in human Jurkat cells assessed as caspase 9 activation at 30 nM after 48 hrs by Western blotting analysis; format: functional, cell-based; summary of the method: as §1
[36] = Cell cycle arrest in human Jurkat/A4 cells assessed as accumulation at sub-G1 phase at 300 nM after 48 hrs by propidium iodide staining-based flow cytometric analysis (reference value: 17.1%); format: functional

COc1ccc(-c2cnnn2-c2cc(OC)c(OC)c(OC)c2)cc1
Activity (Jurkat/A4 [1]): inactive
Activity (Jurkat/A4 [2]): inactive
Activity (Jurkat [3]): 19.6%
IC50 [4]: 20 nM
EC (Paracentrotus lividus [5]): 1 µM
Activity (Jurkat [6]): Active
Activity (Jurkat/A4 [7]): inactive
Activity (Jurkat [8]): Active
Activity [9]: 1.8%
Activity [10]: Active
Activity (Jurkat/A4 [11]): Active
Activity (Jurkat [12]): Active
Activity (Jurkat [13]): inactive
EC (Paracentrotus lividus [14]): 0.2 µM
Activity (Jurkat/A4 [15]): Active
Activity (Jurkat [16]): 43.4%
Activity (Jurkat/A4 [17]): Active
Activity (Jurkat [18]): 32.1%
IC50 [19]: 20 nM
Activity (Jurkat [20]): tde
Activity [21]: <20%
Activity [22]: 1.6%
Activity [23]: 2.5%
IC50 [24]: 20 nM
EC50 (Jurkat [25]): 30 nM
Activity (Jurkat [26]): Active
Activity (Jurkat [27]): 61.4%
Activity (Jurkat/A4 [28]): Active
Activity (Jurkat [29]): Active
EC (Paracentrotus lividus [30]): 0.02 µM
Activity [31]: Active
Activity (Jurkat [32]): Active
IC50 (HL-60): 20 nM
Activity (Jurkat/A4 [33]): inactive
Activity (Jurkat [34]): Active
Activity (Jurkat [35]): Active
Activity [36]: 26.2%
